We go through 30 compounds from ChEMBL document CHEMBL1649418, “Pyrimidine derivatives as potent and selective A3 adenosine receptor antagonists” (J Med Chem, 2011).

Common to all, as to assay type: cell-based
Test [1] deals with T1, Adenosine receptor A2b (Homo sapiens) (UniProt P29275).
T1 sequence (whole entry): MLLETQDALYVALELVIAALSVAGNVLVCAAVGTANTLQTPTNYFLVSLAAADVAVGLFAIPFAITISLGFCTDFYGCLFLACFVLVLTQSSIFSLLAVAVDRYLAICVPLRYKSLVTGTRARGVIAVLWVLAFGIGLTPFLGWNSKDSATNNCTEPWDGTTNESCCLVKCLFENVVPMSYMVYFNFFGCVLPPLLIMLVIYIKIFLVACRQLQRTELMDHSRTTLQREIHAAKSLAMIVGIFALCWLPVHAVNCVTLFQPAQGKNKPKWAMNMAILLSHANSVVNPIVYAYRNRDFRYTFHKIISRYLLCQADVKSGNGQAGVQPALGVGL
Kind of test: Displacement of [3H]DPCPX from human adenosine A2B receptor expressed in HEK293 cells at 0.1 uM by liquid scintillation counting. The essentials: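 HEK-293 membranes (18 μg) were incubated with [3H]DPCPX (35 nM) at 25 °C for 30 min, with six concentrations from 0.1 nM to 1 μM. Nonspecific binding was defined with 400 μM NECA. Filters were washed six times with ice-cold buffer and counted by scintillation. Ki (Cheng–Prusoff) is mean ± SEM, n=3; % displacement at 0.1 μM is n=2.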
For orientation: Loss of bound radioactivity is the signal in a displacement assay; it reports binding, not function.

Another test concerns the target Adenosine receptor A2a (Homo sapiens, UniProt P29274). Kind of test: Displacement of [3H][…] from human adenosine A2A receptor expressed in human HeLa cells at 0.1 uM by liquid scintillation counting. The essentials: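 Nonspecific binding was defined with 50 μM NECA. Filters were washed four times with ice-cold buffer, then counted by scintillation. Ki (Cheng–Prusoff) is mean ± SEM, n=3; % displacement at 0.1 μM is n=2.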

The target of test [2] is T2, Adenosine receptor A1 (Homo sapiens) (UniProt P30542).
T2 sequence (whole entry): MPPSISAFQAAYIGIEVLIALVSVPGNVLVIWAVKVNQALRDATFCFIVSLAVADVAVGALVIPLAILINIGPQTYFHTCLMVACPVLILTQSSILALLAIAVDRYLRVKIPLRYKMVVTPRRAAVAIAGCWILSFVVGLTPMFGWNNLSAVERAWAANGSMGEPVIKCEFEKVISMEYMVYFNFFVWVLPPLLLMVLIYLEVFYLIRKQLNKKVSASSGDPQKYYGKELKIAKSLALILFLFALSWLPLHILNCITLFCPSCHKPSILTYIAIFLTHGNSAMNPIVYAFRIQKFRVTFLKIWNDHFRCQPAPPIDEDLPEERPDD
Kind of test: Displacement of [3H]DPCPX from human adenosine A1 receptor expressed in CHO cells at 0.1 uM by liquid scintillation counting. The essentials:
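Transfected CHO cell membranes (15 μg) were incubated with [3H]DPCPX at 25 °C for 60 min, with six test concentrations from 0.1 nM to 1 μM. Nonspecific binding was defined with 10 μM R-PIA. Filters were washed four times with ice-cold buffer before scintillation counting. Ki (Cheng–Prusoff) is mean ± SEM, n=3; % displacement at 0.1 μM is n=2.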

Test [3] concerns the target T3, Adenosine receptor A3 (Homo sapiens) (UniProt P0DMS8).
T3 sequence (whole entry): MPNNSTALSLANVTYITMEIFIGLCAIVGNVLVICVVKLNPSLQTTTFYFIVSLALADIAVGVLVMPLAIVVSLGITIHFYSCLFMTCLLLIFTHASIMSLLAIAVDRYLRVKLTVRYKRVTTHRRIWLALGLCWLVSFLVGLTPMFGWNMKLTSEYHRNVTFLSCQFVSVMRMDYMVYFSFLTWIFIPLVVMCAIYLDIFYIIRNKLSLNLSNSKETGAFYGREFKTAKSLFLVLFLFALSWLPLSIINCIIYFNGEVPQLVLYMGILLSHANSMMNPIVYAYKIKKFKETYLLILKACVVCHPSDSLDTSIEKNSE
Kind of test: Displacement of [3H]NECA from human adenosine A3 receptor expressed in human HeLa cells at 0.1 uM by liquid scintillation counting. The essentials:
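HeLa membranes (90 μg) carrying hA3AR were incubated with [3H]NECA (30 nM) at 25 °C for 180 min, with six concentrations from 0.1 nM to 1 μM. Nonspecific binding was defined with 100 μM R-PIA. Filters were washed six times and counted by scintillation. Ki (Cheng–Prusoff) is mean ± SEM, n=3; % displacement at 0.1 μM is n=2.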

The target in the next test is T4, Adenosine receptor A3 (Homo sapiens, UniProt P0DMS8).
T4 sequence (P0DMS8 whole entry): T3 sequence (whole entry)
Put plainly: Displacement of [3H]NECA from human adenosine A3 receptor expressed in human HeLa cells by liquid scintillation counting. The essentials: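 HeLa membranes (90 μg) carrying hA3AR were incubated with [3H]NECA (30 nM) at 25 °C for 180 min, with six concentrations from 0.1 nM to 1 μM. Nonspecific binding was defined with 100 μM R-PIA. Filters were washed six times and counted by scintillation.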

In general, inhibition refers to the share of the control response that was lost under treatment. A lower inhibition goes with a response near the control.

Sequence of Adenosine receptor A2a (P29274 whole entry): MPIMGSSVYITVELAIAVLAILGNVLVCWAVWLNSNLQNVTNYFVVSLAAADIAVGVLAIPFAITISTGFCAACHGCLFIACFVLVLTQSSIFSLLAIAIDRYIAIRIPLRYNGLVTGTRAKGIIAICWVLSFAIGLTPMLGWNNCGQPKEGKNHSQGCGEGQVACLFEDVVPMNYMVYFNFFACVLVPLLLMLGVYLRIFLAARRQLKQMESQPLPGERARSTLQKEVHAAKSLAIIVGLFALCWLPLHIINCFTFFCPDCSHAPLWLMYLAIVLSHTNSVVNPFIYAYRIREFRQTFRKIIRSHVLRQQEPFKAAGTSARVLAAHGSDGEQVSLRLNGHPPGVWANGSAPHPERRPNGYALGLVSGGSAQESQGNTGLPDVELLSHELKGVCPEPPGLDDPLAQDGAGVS

In the case of `COc1ccc(-c2cc(-c3ccc(OC)cc3)nc(NC(C)=O)n2)cc1`, the inhibition in test [1] was 1%; at Adenosine receptor A2a, 7%; in test [2], 1%; in test [3] it was 20%.

As to `CC(=O)Nc1cc(/C=C/c2ccccc2)nc(/C=C/c2ccccc2)n1`, the figures for the inhibition (in test [1]; on Adenosine receptor A2a; in test [2]) were 1%, 13% and 1%, respectively. Besides, at Adenosine receptor A3 (read-out: Ki), the Ki turned out to be 15.6 nM.

For `CC(=O)Nc1cc(-c2ccc(Cl)cc2)nc(-c2ccc(Cl)cc2)n1`, the inhibition in test [1] stood at 1%; at Adenosine receptor A2a, 10%; in test [2], 1%. In addition, the Ki on Adenosine receptor A3 (read-out: Ki) turned out to be 63.3 nM.

As for `COc1ccc(-c2cc(NC(=O)C(C)C)nc(-c3ccc(OC)cc3OC)n2)c(OC)c1`, the inhibition came to 1% in test [1], 1% on Adenosine receptor A2a and 18% in test [2]. Also, the Ki on Adenosine receptor A3 (read-out: Ki) is 15.9 nM.

`COc1ccc(-c2cc(NC(=O)C3CCCCC3)nc(-c3ccc(OC)cc3)n2)cc1`: the inhibition in test [1] stood at 1%; at Adenosine receptor A2a, 1%; in test [2], 5%. Moreover, the Ki at Adenosine receptor A3 (read-out: Ki) was determined as 32.1 nM.

Regarding `CCC(=O)Nc1nc(-c2ccc(C(C)=O)cc2)cc(-c2ccc(C(C)=O)cc2)n1`, the inhibition in test [1] worked out at 1%; at Adenosine receptor A2a it was 12%; in test [2] it was 1%; in test [3], 17%.

`COc1ccc(-c2cc(NC(C)=O)nc(-c3ccc(OC)cc3)n2)cc1`: the inhibition worked out at 4% in test [1], 10% at Adenosine receptor A2a and 1% in test [2].

`CCC(=O)Nc1nc(-c2ccco2)cc(-c2ccco2)n1`: the inhibition turned out to be 21% in test [1], 15% at Adenosine receptor A2a and 24% in test [2]. Also, on Adenosine receptor A3 (read-out: Ki), the Ki worked out at 1900 nM.

Consider `CCC(=O)Nc1nc(-c2ccccc2OC)cc(-c2ccccc2OC)n1`, for which the inhibition turned out to be 2% in test [1], 13% on Adenosine receptor A2a, 21% in test [2] and 22% in test [3].

For the compound `CCCC(=O)Nc1nc(-c2ccc(SC)cc2)cc(-c2ccc(SC)cc2)n1`, the inhibition in test [1] was determined as 2%; at Adenosine receptor A2a it was 7%; in test [2], 3%; in test [3], 3%.

As for `CCC(CC)C(=O)Nc1cc(-c2ccc(OC)cc2)nc(-c2ccc(OC)cc2)n1`, the inhibition was determined as 8% in test [1], 6% on Adenosine receptor A2a and 3% in test [2]. In addition, the Ki on Adenosine receptor A3 (read-out: Ki) amounted to 58.1 nM.

For the compound `CCC(=O)Nc1cc(-c2ccc(OC)cc2OC)nc(-c2ccc(OC)cc2OC)n1`, the values for the inhibition (in test [1]; at Adenosine receptor A2a; in test [2]) were 8%, 14% and 6%, respectively. Further, the Ki at Adenosine receptor A3 (read-out: Ki) amounted to 11.3 nM.

As for `CCC(CC)C(=O)Nc1cc(-c2ccc(OC)cc2OC)nc(-c2ccc(OC)cc2OC)n1`, the inhibition in test [1] is 2%; on Adenosine receptor A2a, 2%; in test [2], 1%. The Ki on Adenosine receptor A3 (read-out: Ki) is 52.4 nM.

As for `CC(=O)Nc1nc(-c2ccc3c(c2)OCO3)cc(-c2ccc3c(c2)OCO3)n1`, the inhibition in test [1] was 1%; at Adenosine receptor A2a it was 15%; in test [2], 1%. Moreover, the Ki at Adenosine receptor A3 (read-out: Ki) worked out at 101 nM.

Take `CCC(=O)Nc1cc(-c2ccc(C(C)=O)cc2)nc(-c2ccc(C(C)=O)cc2)n1`: the figures for the inhibition (in test [1]; at Adenosine receptor A2a; in test [2]) were 2%, 1% and 1%, respectively. For the same compound, the Ki on Adenosine receptor A3 (read-out: Ki) is 43.9 nM.

`CCC(=O)Nc1cc(/C=C/c2ccccc2)nc(/C=C/c2ccccc2)n1`: the inhibition in test [1] is 2%; at Adenosine receptor A2a, 2%; in test [2] it was 17%. Further, the Ki on Adenosine receptor A3 (read-out: Ki) turned out to be 46.9 nM.

`CCCC(=O)Nc1cc(-c2ccc(C(C)=O)cc2)nc(-c2ccc(C(C)=O)cc2)n1`: the inhibition in test [1] is 1%; at Adenosine receptor A2a, 1%; in test [2], 2%. In addition, the Ki at Adenosine receptor A3 (read-out: Ki) is 133 nM.

Consider `CCC(=O)Nc1nc(-c2ccc(C)cc2)cc(-c2ccc(C)cc2)n1`, for which the inhibition in test [1] was determined as 3%; at Adenosine receptor A2a, 1%; in test [2] it was 1%. For the same compound, at Adenosine receptor A3 (read-out: Ki), the Ki was 157 nM.

As for `CC(=O)Nc1nc(-c2ccc(C)cc2)cc(-c2ccc(C)cc2)n1`, the inhibition was 3% in test [1], 6% at Adenosine receptor A2a and 3% in test [2]. Also, the Ki at Adenosine receptor A3 (read-out: Ki) is 47.3 nM.

With `COc1ccccc1-c1cc(NC(C)=O)nc(-c2ccccc2OC)n1`, the values for the inhibition (in test [1]; on Adenosine receptor A2a; in test [2]) were 1%, 14% and 1%, respectively. Moreover, at Adenosine receptor A3 (read-out: Ki), the Ki is 24.1 nM.

Turning to `CC(=O)Nc1cc(-c2ccc(C(C)=O)cc2)nc(-c2ccc(C(C)=O)cc2)n1`, the inhibition in test [1] was determined as 16%; at Adenosine receptor A2a it was 13%; in test [2], 10%. Moreover, the Ki at Adenosine receptor A3 (read-out: Ki) stood at 25.2 nM.

For `COc1ccc(-c2cc(NC(=O)C3CCCCC3)nc(-c3ccc(OC)cc3OC)n2)c(OC)c1`, the inhibition in test [1] came out at 4%; on Adenosine receptor A2a, 1%; in test [2], 1%. Besides, the Ki at Adenosine receptor A3 (read-out: Ki) was 56.3 nM; on Adenosine receptor A3 (read-out: pKi (converted)) it was 257 nM.

With `CCCC(=O)Nc1cc(-c2ccc(C)cc2)nc(-c2ccc(C)cc2)n1`, the figures for the inhibition (in test [1]; at Adenosine receptor A2a; in test [2]) were 3%, 2% and 16%, respectively. Further, the Ki on Adenosine receptor A3 (read-out: Ki) came to 59 nM.

On to `CC(=O)Nc1cc(-c2ccc(C(F)(F)F)cc2)nc(-c2ccc(C(F)(F)F)cc2)n1`, for which the inhibition (in test [1]; on Adenosine receptor A2a; in test [2]) was 1% each time. On Adenosine receptor A3 (read-out: Ki), the Ki is 126 nM.

With `CCC(=O)Nc1cc(-c2ccc(SC)cc2)nc(-c2ccc(SC)cc2)n1`, the inhibition in test [1] came to 3%; on Adenosine receptor A2a, 1%; in test [2], 1%. For the same compound, the Ki at Adenosine receptor A3 (read-out: Ki) stood at 43.6 nM.

As to `COc1ccc(-c2cc(NC(=O)C(C)C)nc(-c3ccc(OC)cc3)n2)cc1`, the inhibition in test [1] turned out to be 3%; on Adenosine receptor A2a, 1%; in test [2], 5%. Also, at Adenosine receptor A3 (read-out: Ki), the Ki came out at 12.2 nM.

For the compound `CCCC(=O)Nc1cc(-c2ccc(Cl)cc2)nc(-c2ccc(Cl)cc2)n1`, the inhibition in test [1] amounted to 1%; on Adenosine receptor A2a it was 21%; in test [2], 16%. Also, the Ki on Adenosine receptor A3 (read-out: Ki) came to 103 nM.

In the case of `CSc1ccc(-c2cc(NC(C)=O)nc(-c3ccc(SC)cc3)n2)cc1`, the results for the inhibition (in test [1]; on Adenosine receptor A2a; in test [2]) were 2%, 1% and 1%, respectively. The Ki on Adenosine receptor A3 (read-out: Ki) is 71.3 nM.

`CCC(=O)Nc1nc(/C=C/c2ccccc2)cc(/C=C/c2ccccc2)n1`: the inhibition (in test [1]; on Adenosine receptor A2a; in test [2]) was 1% throughout. For the same compound, the Ki at Adenosine receptor A3 (read-out: Ki) was determined as 142 nM.

On to `CCCC(=O)Nc1cc(-c2ccc(OC)cc2OC)nc(-c2ccc(OC)cc2OC)n1`, for which the inhibition in test [1] stood at 14%; on Adenosine receptor A2a, 12%; in test [2] it was 18%. The Ki at Adenosine receptor A3 (read-out: Ki) came out at 10.2 nM.
